Assay results from ChEMBL document CHEMBL3526029, “Disposition and metabolism of GSK2251052 in humans: a novel boron-containing antibiotic” (Drug Metab Dispos, 2013).

Tests used:
[1] = Total drug recovery in healthy human at 1500 mg, iv infusion for 1 hr as single dose after 72 hrs; format: ADME, organism-based; details: in vivo, read-out: Drug recovery
Procedure, shortened: (§1)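 Six healthy adult males, fasted ≥10 h, got one 1500 mg [14C]GSK2251052 dose ([…], 0.56 MBq) as a constant-rate 1-h IV infusion in 0.9% NaCl. Urine was collected at 0–6, 6–12 and 12–24 h, then in 24-h blocks to 336 h; feces in 24-h blocks. Urine was counted directly by LSC; feces were homogenized and combusted in duplicate before LSC. Cumulative recovery is given as mean % of dose.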

[2] = Drug metabolism in cynomolgus monkey kidney S9 fraction assessed as (S)-3-(3-(aminomethyl)-1-hydroxy-1,3-dihydrobenzo[c][1,2]oxaborol-7-yloxy)propanoicacid formation at 50 to 500 uM after 3 hrs by liquid scintillation counting in presence of NAD+; format: ADME, Macaca fascicularis; details: s9, 3 h
Procedure, shortened: (§2)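 [14C]GSK2251052 was incubated in triplicate for 1 or 3 h at 37°C with 4 mg/ml S9 (monkey liver, lung or kidney; human liver), liver cytosol or liver microsomes and 7.5 mM NAD+. Buffer was pyrophosphate at pH 7.4, 8.4 or 8.8. Controls lacked cofactor or enzyme. Reactions were quenched with acetonitrile, counted by LSC, and pooled for radio-HPLC.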

Liver microsome = test: Drug metabolism in human liver microsomes assessed as (S)-3-(3-(aminomethyl)-1-hydroxy-1,3-dihydrobenzo[c][1,2]oxaborol-7-yloxy)propanoicacid formation at 50 to 500 uM after 3 hrs by liquid scintillation counting in presence of NAD+; format: ADME; procedure, shortened: as §2
[3] = Drug recovery in healthy human urine at 1500 mg, iv infusion for 1 hr as single dose after 96 hrs; format: ADME, organism-based; details: read-out: Drug recovery
[4] = Drug recovery in healthy human urine at 1500 mg, iv infusion for 1 hr as single dose after 216 hrs; format: ADME, organism-based; details: read-out: Drug recovery
Plasma = test: Volume of distribution at steady state in healthy human plasma assessed as radioactivity at 1500 mg, iv infusion for 1 hr as single dose; format: ADME, organism-based; details: in vivo
Procedure, shortened: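 Healthy males got a 1500 mg [14C] dose as a 1-h IV infusion. K2EDTA blood was taken at serial times to 336 h. Radioactivity in blood and plasma was measured by LSC; plasma below 870 ng eq/ml was re-measured by accelerator mass spectrometry. Vss = CL × MRT, with CL = dose/AUC(0-∞), from noncompartmental analysis on actual times.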

[5] = Total drug recovery in healthy human at 1500 mg, iv infusion for 1 hr as single dose after 288 hrs; format: ADME, organism-based; details: in vivo, read-out: Drug recovery; procedure, shortened: as §1
[6] = Total drug recovery in healthy human at 1500 mg, iv infusion for 1 hr as single dose after 24 hrs; format: ADME, organism-based; details: in vivo, read-out: Drug recovery; procedure, shortened: as §1
[7] = Total drug recovery in healthy human at 1500 mg, iv infusion for 1 hr as single dose after 96 hrs; format: ADME, organism-based; details: in vivo, read-out: Drug recovery; procedure, shortened: as §1
[8] = Drug metabolism in cynomolgus monkey lung S9 fraction assessed as (S)-3-(3-(aminomethyl)-1-hydroxy-1,3-dihydrobenzo[c][1,2]oxaborol-7-yloxy)propanoicacid formation at 50 to 500 uM after 3 hrs by liquid scintillation counting in presence of NAD+; format: ADME, Macaca fascicularis; details: s9, 3 h; procedure, shortened: as §2
[9] = Drug metabolism in cynomolgus monkey cytosol assessed as (S)-3-(3-(aminomethyl)-1-hydroxy-1,3-dihydrobenzo[c][1,2]oxaborol-7-yloxy)propanoicacid formation at 50 to 500 uM after 3 hrs by liquid scintillation counting in presence of NAD+ and ADH inhibitor 4-MP; format: ADME, Macaca fascicularis, Liver
Procedure, shortened: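 NAD+ (7.5 mM) incubations of [14C]GSK2251052 with 4 mg/ml monkey liver cytosol or liver S9 in pyrophosphate buffer included 4-MP at 0.6 mM final. Incubations ran in triplicate at 37°C. Extracts were counted by LSC and pooled for radio-HPLC.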

[10] = Drug metabolism in healthy human urine assessed as (S)-3-(3-(aminomethyl)-1-hydroxy-1,3-dihydrobenzo[c][1,2]oxaborol-7-yloxy)propanoicacid formation at 1500 mg, iv infusion for 1 hr as single dose by mass spectrometry; format: ADME, organism-based; details: in vivo
Procedure, shortened: (§3)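 Urine was collected through 336 h after a 1500 mg [14C] i.v. 1-h infusion to six men. Samples were pooled by weight (0–120 h per subject; 120–336 h composite) and centrifuged. Profiling used HPLC (Atlantis T3, ammonium acetate pH 4.5/methanol, 30°C) with fraction radioactivity counting. Identity came from Orbitrap positive-ion accurate mass. Values were given as % dose, corrected for recovery.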

Blood [11] = test: AUC (0 to t) in healthy human whole blood assessed as radioactivity at 1500 mg, iv infusion for 1 hr as single dose; format: ADME, organism-based; details: in vivo
Procedure, shortened: (§4)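 Six fasted healthy men received 1500 mg [14C]GSK2251052 as a 1-h i.v. infusion. Blood and plasma were sampled from predose to 336 h after infusion start. Radioactivity was counted by LSC; plasma below 870 ng eq/ml was reanalysed by accelerator MS, with predose background subtracted. Noncompartmental analysis used actual sampling times, linear-up/log-down trapezoids and CL = dose/AUC(0-∞).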

[12] = Drug recovery in healthy human urine at 1500 mg, iv infusion for 1 hr as single dose after 288 hrs; format: ADME, organism-based; details: read-out: Drug recovery
[13] = Drug metabolism in healthy human urine assessed as 2-(2-amino-1-hydroxyethyl)-6-(3-hydroxypropoxy)phenol formation at 1500 mg, iv infusion for 1 hr as single dose by mass spectrometry; format: ADME, organism-based; details: in vivo; procedure, shortened: as §3
[14] = Drug metabolism in human liver S9 fraction assessed as (S)-3-(3-(aminomethyl)-1-hydroxy-1,3-dihydrobenzo[c][1,2]oxaborol-7-yloxy)propanoicacid formation at 50 to 500 uM after 3 hrs by liquid scintillation counting in presence of NAD+; format: ADME, subcellular; details: s9, 3 h; procedure, shortened: as §2
[15] = Drug recovery in healthy human feces at 1500 mg, iv infusion for 1 hr as single dose after 96 hrs; format: ADME, organism-based; details: read-out: Drug recovery
[16] = Drug metabolism in cynomolgus monkey lung S9 fraction assessed as (S)-3-(3-(aminomethyl)-1-hydroxy-1,3-dihydrobenzo[c][1,2]oxaborol-7-yloxy)propanoicacid formation at 50 to 500 uM after 3 hrs by liquid scintillation counting in presence of NADPH regeneration system; format: ADME, Macaca fascicularis; details: s9, 3 h
[17] = Drug recovery in healthy human urine at 1500 mg, iv infusion for 1 hr as single dose after 120 hrs; format: ADME, organism-based; details: read-out: Drug recovery
[18] = Drug recovery in healthy human urine at 1500 mg, iv infusion for 1 hr as single dose after 72 hrs; format: ADME, organism-based; details: read-out: Drug recovery
Blood [19] = test: Clearance in healthy human whole blood assessed as radioactivity at 1500 mg, iv infusion for 1 hr as single dose; format: ADME, organism-based; details: in vivo; procedure, shortened: as §4
[20] = Drug recovery in healthy human urine at 1500 mg, iv infusion for 1 hr as single dose after 168 hrs; format: ADME, organism-based; details: read-out: Drug recovery
[21] = Drug metabolism in cynomolgus monkey liver S9 fraction assessed as (S)-3-(3-(aminomethyl)-1-hydroxy-1,3-dihydrobenzo[c][1,2]oxaborol-7-yloxy)propanoicacid formation at 50 to 500 uM after 3 hrs by liquid scintillation counting in presence of NADPH regeneration system; format: ADME, subcellular, Macaca fascicularis; details: s9, 3 h
[22] = Drug recovery in healthy human feces at 1500 mg, iv infusion for 1 hr as single dose after 72 hrs; format: ADME, organism-based; details: read-out: Drug recovery

Cl.N[14CH2][C@H]1OB(O)c2c(OCCCO)cccc21
dose excreted at 72 h [1]: 81.2% | Drug metabolism [2]: metabolite_not_detected | Drug metabolism (Liver microsome): metabolite_not_detected | dose excreted at 96 h [3]: 81.1% | dose excreted at 216 h [4]: 88.2% | Vdss (Plasma): 348 L | dose excreted at 288 h [5]: 97.4% | dose excreted at 24 h [6]: 51.3% | dose excreted at 96 h [7]: 87.5% | Drug metabolism [8]: metabolite_not_detected | Drug metabolism [9]: metabolite_not_detected | Drug recovery [10]: metabolite_detected | AUCt (Blood [11]): 141 µg·h/mL | dose excreted at 288 h [12]: 89.8% | Drug recovery [13]: metabolite_detected | Drug metabolism [14]: metabolite_not_detected | dose excreted at 96 h [15]: 6.4% | Drug metabolism [16]: metabolite_not_detected | dose excreted at 120 h [17]: 83.4% | dose excreted at 72 h [18]: 76.9% | CL (Blood [19]): 7.79 L/h | dose excreted at 168 h [20]: 86.4% | Drug metabolism [21]: metabolite_not_detected | dose excreted at 72 h [22]: 4.3%
